Measured values: ChEMBL document CHEMBL4387708, “Enhancement of Benzothiazoles as Pteridine Reductase-1 Inhibitors for the Treatment of Trypanosomatidic Infections” (J Med Chem, 2019)

What was measured:
Trypanosoma cruzi = assay: Growth inhibition of trypomastigote form of Trypanosoma cruzi Y infected in human U2OS cells at 50 uM measured after 72 hrs by DRAQ5 DNA dye based confocal microscopic analysis relative to control; assay type: organism-based; conditions: for growth inhibition (GI): trypanosoma cruzi, 50 µM; for inhibition at 50 µM: Trypanosoma cruzi, Y, U2OS, read-out: GI
Leishmania infantum = assay: Growth inhibition of luciferase expressing Leishmania infantum axenic amastigotes infected in human THP1 cells at 10 uM measured after 72 hrs by steady-glo luminescence assay relative to control; assay type: organism-based; conditions: for growth inhibition (GI): leishmania infantum, 72 h, 10 µM
[1] = Inhibition of N-terminal His-tagged Trypanosoma brucei pteridine reductase 1 using di-hydrobiopterine as substrate measured at 1 min interval for 50 mins in presence of NADPH
Summary of the method: (§1)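 Photometric PTR1 assay with NADPH and dihydrobiopterin substrate. H₄B formation is coupled non-enzymatically to cytochrome c reduction, read as signal increase at 550 nm.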

Trypanosoma brucei [2] = assay: Inhibition of N-terminal His-tagged Trypanosoma brucei pteridine reductase 1 at 50 uM using di-hydrobiopterine as substrate measured at 1 min interval for 50 mins in presence of NADPH relative to control; summary of the method: as §1
[3] = molecular target: T1, Pteridine reductase 1 (Leishmania major) (UniProt Q01782); assay: Inhibition of Leishmania major pteridine reductase 1 at 50 uM using di-hydrobiopterine as substrate in presence of NADPH relative to control; summary of the method: as §1
T1 sequence (whole entry): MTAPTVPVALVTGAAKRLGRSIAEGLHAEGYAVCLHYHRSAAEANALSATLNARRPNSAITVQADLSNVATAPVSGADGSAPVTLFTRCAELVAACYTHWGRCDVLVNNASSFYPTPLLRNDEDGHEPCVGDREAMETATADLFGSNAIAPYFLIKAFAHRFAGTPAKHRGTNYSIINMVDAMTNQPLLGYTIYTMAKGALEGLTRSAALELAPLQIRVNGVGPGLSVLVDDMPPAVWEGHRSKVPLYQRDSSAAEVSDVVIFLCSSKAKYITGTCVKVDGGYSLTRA

Trypanosoma brucei [4] = assay: Growth inhibition of Trypanosoma brucei bloodstream forms at 10 uM measured after 72 hrs by resazurin-based fluorescence assay relative to control; assay type: organism-based; conditions: for inhibition at 10 µM: Trypanosoma brucei, read-out: GI
Trypanosoma brucei [5] = assay: Inhibition of PTR1 in Trypanosoma brucei bloodstream forms assessed as potentiation of methotrexate-induced parasitic cell growth inhibition at 10 uM measured after 72 hrs by resazurin-based fluorescence assay (reference value: 19 +/- 6%)
Summary of the method: (§2)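 Bloodstream-form T. brucei resazurin assay: 72 h at 37 °C, 5% CO₂, then fluorescence at ex 540/em 620 nm. Benzothiazole was tested at 10 μM alone and with 4 μM methotrexate. The index is the combination's activity divided by the sum of the activities of 10 μM benzothiazole and 4 μM methotrexate given separately.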

Trypanosoma brucei [6] = assay: Inhibition of PTR1 in Trypanosoma brucei bloodstream forms assessed as potentiation of methotrexate-induced parasitic cell growth inhibition by measuring potentiation index at 10 uM measured after 72 hrs by resazurin-based fluorescence assay relative to control (methotrexate); assay type: functional; summary of the method: as §2
[7] = molecular target: Voltage-gated inwardly rectifying potassium channel KCNH2 (Homo sapiens, UniProt Q12809); assay: Displacement of Tracer Red from human ERG by fluorescence polarization assay
Chain of Voltage-gated inwardly rectifying potassium channel KCNH2 (Q12809 whole entry): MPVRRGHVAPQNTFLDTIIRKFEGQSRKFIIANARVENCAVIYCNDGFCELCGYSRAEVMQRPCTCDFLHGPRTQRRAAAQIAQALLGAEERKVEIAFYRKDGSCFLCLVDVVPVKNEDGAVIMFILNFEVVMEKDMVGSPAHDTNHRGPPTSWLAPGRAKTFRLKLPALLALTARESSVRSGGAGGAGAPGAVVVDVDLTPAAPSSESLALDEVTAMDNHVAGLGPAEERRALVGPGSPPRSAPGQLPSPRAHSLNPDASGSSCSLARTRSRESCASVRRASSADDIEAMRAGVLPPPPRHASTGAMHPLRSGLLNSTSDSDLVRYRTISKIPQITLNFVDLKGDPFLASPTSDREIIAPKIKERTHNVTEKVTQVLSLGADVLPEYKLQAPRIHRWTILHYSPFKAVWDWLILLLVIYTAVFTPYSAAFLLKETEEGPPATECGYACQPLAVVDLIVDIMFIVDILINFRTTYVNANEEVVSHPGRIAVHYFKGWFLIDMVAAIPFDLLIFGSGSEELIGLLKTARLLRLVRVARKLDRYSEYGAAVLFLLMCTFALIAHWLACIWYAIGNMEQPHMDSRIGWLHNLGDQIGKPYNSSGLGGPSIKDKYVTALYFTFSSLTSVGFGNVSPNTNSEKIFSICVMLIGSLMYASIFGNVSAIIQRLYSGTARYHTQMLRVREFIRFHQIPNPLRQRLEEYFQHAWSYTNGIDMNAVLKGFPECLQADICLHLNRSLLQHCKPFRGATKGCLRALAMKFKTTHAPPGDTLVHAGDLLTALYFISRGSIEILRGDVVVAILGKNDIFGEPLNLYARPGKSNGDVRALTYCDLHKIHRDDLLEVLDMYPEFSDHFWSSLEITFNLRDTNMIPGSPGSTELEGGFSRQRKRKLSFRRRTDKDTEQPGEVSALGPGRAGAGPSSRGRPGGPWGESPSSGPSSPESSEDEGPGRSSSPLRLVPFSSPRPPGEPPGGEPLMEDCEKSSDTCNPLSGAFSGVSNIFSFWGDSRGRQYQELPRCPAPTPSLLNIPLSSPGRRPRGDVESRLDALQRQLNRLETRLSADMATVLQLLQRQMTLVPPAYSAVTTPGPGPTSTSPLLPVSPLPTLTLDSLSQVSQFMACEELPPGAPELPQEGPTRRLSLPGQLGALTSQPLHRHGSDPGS

Cytochrome P450 1A2 = molecular target: T2, Cytochrome P450 1A2 (Homo sapiens, UniProt P05177); assay: Inhibition of human CYP1A2 expressed in baculovirus infected insect cells using beetle D-luciferin as substrate preincubated for 30 mins followed by NADPH addition and measured after 30 mins by CYP450-Glo assay
T2 sequence (P05177 whole entry): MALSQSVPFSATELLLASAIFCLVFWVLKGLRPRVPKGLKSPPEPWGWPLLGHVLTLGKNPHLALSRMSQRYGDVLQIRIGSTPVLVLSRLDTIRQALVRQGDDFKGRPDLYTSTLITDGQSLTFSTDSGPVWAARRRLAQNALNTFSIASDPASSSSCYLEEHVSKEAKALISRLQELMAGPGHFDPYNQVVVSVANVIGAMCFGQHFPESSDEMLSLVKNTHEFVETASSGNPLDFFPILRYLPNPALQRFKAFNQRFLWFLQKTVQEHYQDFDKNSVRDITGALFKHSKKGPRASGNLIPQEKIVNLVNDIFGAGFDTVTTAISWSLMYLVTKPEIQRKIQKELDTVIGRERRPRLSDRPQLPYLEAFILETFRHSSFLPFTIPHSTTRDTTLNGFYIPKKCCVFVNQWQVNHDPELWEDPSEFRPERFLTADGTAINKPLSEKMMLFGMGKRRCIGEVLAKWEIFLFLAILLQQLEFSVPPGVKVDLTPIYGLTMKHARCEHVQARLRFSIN

Cytochrome P450 2C9 = Cytochrome P450 2C9 (Homo sapiens, UniProt P11712); assay: Inhibition of human CYP2C9 expressed in baculovirus infected insect cells using beetle D-luciferin as substrate preincubated for 30 mins followed by NADPH addition and measured after 30 mins by CYP450-Glo assay
Chain of Cytochrome P450 2C9 (P11712 whole entry): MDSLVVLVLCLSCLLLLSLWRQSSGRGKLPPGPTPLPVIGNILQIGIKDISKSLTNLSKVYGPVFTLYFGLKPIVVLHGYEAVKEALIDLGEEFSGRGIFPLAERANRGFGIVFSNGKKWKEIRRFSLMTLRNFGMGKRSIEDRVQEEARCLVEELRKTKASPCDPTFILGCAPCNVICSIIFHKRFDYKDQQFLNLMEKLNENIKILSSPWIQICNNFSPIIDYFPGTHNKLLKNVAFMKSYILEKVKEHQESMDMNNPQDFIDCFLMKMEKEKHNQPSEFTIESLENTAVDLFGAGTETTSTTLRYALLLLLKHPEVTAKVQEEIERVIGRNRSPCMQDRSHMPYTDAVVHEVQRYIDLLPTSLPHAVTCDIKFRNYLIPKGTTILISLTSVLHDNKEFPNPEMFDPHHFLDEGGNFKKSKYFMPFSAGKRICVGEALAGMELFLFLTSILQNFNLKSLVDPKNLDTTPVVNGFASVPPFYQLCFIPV

Cytochrome P450 2C19 = Cytochrome P450 2C19 (Homo sapiens, UniProt P33261); assay: Inhibition of human CYP2C19 expressed in baculovirus infected insect cells using beetle D-luciferin as substrate preincubated for 30 mins followed by NADPH addition and measured after 30 mins by CYP450-Glo assay
Chain of Cytochrome P450 2C19 (P33261 whole entry): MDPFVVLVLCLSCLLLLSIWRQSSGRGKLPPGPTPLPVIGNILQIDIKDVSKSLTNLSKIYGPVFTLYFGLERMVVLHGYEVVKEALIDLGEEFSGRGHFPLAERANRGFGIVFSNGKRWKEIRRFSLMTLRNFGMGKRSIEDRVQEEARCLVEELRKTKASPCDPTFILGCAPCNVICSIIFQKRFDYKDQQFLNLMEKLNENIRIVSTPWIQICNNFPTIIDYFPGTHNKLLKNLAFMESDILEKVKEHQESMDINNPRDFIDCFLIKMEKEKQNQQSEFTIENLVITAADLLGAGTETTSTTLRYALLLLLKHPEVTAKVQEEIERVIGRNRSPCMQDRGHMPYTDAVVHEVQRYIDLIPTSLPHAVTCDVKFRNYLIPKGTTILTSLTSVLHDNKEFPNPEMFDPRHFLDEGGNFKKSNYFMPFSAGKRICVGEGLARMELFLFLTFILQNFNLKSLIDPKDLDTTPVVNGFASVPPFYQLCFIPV

Cytochrome P450 2D6 = Cytochrome P450 2D6 (Homo sapiens, UniProt P10635); assay: Inhibition of human CYP2D6 expressed in baculovirus infected insect cells using beetle D-luciferin as substrate preincubated for 30 mins followed by NADPH addition and measured after 30 mins by CYP450-Glo assay
Chain of Cytochrome P450 2D6 (P10635 whole entry): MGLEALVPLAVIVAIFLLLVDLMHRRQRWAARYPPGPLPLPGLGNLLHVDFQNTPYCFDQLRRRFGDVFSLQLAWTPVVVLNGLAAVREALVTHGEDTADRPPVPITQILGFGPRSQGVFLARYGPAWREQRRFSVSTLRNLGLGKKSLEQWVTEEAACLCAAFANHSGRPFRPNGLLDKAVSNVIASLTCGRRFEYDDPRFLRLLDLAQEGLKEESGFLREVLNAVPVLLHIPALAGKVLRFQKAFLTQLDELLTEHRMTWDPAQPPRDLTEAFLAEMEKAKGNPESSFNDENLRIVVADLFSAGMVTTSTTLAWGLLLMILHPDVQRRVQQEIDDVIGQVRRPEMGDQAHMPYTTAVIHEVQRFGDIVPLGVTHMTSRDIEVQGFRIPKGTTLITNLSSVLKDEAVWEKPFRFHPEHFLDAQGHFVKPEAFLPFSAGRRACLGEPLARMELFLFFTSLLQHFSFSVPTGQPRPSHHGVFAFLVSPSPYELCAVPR

Cytochrome P450 3A4 = Cytochrome P450 3A4 (Homo sapiens, UniProt P08684); assay: Inhibition of human CYP3A4 expressed in baculovirus infected insect cells using beetle D-luciferin as substrate preincubated for 30 mins followed by NADPH addition and measured after 30 mins by CYP450-Glo assay
Chain of Cytochrome P450 3A4 (P08684 whole entry): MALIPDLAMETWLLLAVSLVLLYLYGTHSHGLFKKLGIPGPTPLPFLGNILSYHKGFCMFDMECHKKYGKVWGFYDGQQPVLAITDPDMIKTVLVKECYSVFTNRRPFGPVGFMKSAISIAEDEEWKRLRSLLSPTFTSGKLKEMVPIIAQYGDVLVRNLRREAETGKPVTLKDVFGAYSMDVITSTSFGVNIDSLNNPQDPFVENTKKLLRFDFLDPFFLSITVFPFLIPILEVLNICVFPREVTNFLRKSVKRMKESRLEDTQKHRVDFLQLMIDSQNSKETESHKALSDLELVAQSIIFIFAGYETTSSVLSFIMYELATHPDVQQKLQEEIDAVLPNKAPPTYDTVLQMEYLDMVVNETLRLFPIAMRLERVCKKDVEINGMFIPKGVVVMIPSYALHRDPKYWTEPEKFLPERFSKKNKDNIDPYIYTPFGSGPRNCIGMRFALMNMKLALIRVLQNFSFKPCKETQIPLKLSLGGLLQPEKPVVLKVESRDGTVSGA

[8] = Cytotoxicity against human A549 cells after 48 hrs by Celltiter-glo assay; assay type: cell-based
[9] = Cytotoxicity against human THP1 cells after 72 hrs by MTT assay; assay type: cell-based, THP-1; conditions: read-out: NOAEL
[10] = Cytotoxicity against human U2OS cells assessed as reduction in cell number; assay type: cell-based
[11] = Mitochondrial toxicity in human 786-O cells measured after 6 hrs by MitoTracker Red chloromethyl-X-rosamine based assay; assay type: cell-based, 786-0
[12] = Selectivity ratio of IC50 for Leishmania major pteridine reductase 1 to IC50 for N-terminal His-tagged Trypanosoma brucei pteridine reductase 1
Pteridine reductase 1 = molecular target: T3, Pteridine reductase 1 (Leishmania major, UniProt Q01782); assay: Inhibition of Leishmania major pteridine reductase 1 using di-hydrobiopterine as substrate in presence of NADPH; conditions: read-out: IC50; summary of the method: as §1
T3 sequence (Q01782 whole entry): T1 sequence (whole entry)

SMILES	IC50 [1]	inhibition (Trypanosoma brucei [2])	inhibition [3]	growth inhibition (GI) (Trypanosoma brucei [5])	IC50 (Cytochrome P450 1A2)	IC50 (Cytochrome P450 2C9)	IC50 (Cytochrome P450 2C19)	IC50 (Cytochrome P450 2D6)	IC50 (Cytochrome P450 3A4)	Ratio IC50 [12]	IC50 (Pteridine reductase 1)	growth inhibition (GI) (Leishmania infantum)	inhibition at 10 µM (Trypanosoma brucei [4])	Ratio (Trypanosoma brucei [6])	IC50 [7]	GI50 at 48 h [8]	MNTC at 72 h [9]	GI50 [10]	IC50 at 6 h [11]	inhibition at 50 µM (Trypanosoma cruzi)	other results
Nc1nc2ccc(SCc3ccc(C(=O)NCc4ccccc4)cc3)cc2s1	0.5 µM	> 60%	> 60%	80%	> 25 µM	< 10 µM	< 10 µM	< 10 µM	< 10 µM	2 to 100	30 µM	Non-Toxic	26 to 33%	1.6	> 25 µM	< 10 µM	10 to 25 µM	> 25 µM	> 25 µM	19.2%	
N#Cc1ccc(COc2ccc3nc(N)sc3c2)cc1	0.67 µM	> 60%	> 60%	80%	> 25 µM	> 25 µM	< 10 µM	> 25 µM	10 to 25 µM	2 to 100	86.5 µM	Non-Toxic	21 to 27%	2	> 25 µM	10 to 25 µM	10 to 25 µM	> 25 µM	> 25 µM	15.4%	
N#Cc1ccc(CSc2ccc3nc(N)sc3c2)cc1	0.35 µM	> 60%	> 60%	63%	> 25 µM	10 to 25 µM	< 10 µM	< 10 µM	< 10 µM	2 to 100	12.4 µM	Non-Toxic	29 to 35%	1.3		> 25 µM	> 25 µM	> 25 µM	< 10 µM	27.3%	
Nc1nc2ccc(C(=O)NC(c3ccccc3)c3ccccc3)cc2s1	18.5 µM	> 60%	> 60%		> 25 µM	< 10 µM	< 10 µM	< 10 µM	< 10 µM	2 to 100	88.5 µM		10%		> 25 µM	> 25 µM	> 25 µM	> 25 µM	> 25 µM	37.8%	inhibition at 10 µM (Leishmania infantum; Leishmania infantum, THP-1, 72 h, read-out: GI): 15%
Nc1nc2ccc(C(=O)NCc3ccccc3N)cc2s1	13.9 µM	> 60%	> 60%		> 25 µM	> 25 µM	> 25 µM	10 to 25 µM	10 to 25 µM	2 to 100	64.7 µM	Non-Toxic	8%		> 25 µM	> 25 µM	> 25 µM	> 25 µM	> 25 µM	6.1%	
COC(=O)c1ccc(CNC(=O)c2ccc3nc(N)sc3c2)cc1	16.5 µM	> 60%	> 60%		> 25 µM	10 to 25 µM	> 25 µM	> 25 µM	> 25 µM	2 to 100	36 µM	Non-Toxic	16%		> 25 µM	> 25 µM	> 25 µM	> 25 µM	> 25 µM		growth inhibition (GI) (Trypanosoma cruzi): Non-Toxic
Nc1nc2c(C(=O)N(Cc3ccccc3)Cc3ccc(Cl)c(Cl)c3)cc(O)c(O)c2s1	11.4 µM	> 60%	> 60%		< 10 µM	< 10 µM	10 to 25 µM	< 10 µM	< 10 µM	2 to 100	15.2 µM	Non-Toxic	25%		< 10 µM	> 25 µM	10 to 25 µM	10 to 25 µM	> 25 µM		growth inhibition (GI) (Trypanosoma cruzi): Non-Toxic

The remaining molecules from weak to strong by IC50 [1], led by results:

IC50 [1]	inhibition (Trypanosoma brucei [2])	inhibition [3]	growth inhibition (GI) (Trypanosoma brucei [5])	IC50 (Cytochrome P450 1A2)	IC50 (Cytochrome P450 2C9)	IC50 (Cytochrome P450 2C19)	IC50 (Cytochrome P450 2D6)	IC50 (Cytochrome P450 3A4)	Ratio IC50 [12]	IC50 (Pteridine reductase 1)	SMILES	growth inhibition (GI) (Leishmania infantum)	inhibition at 10 µM (Trypanosoma brucei [4])	Ratio (Trypanosoma brucei [6])	IC50 [7]	GI50 at 48 h [8]	MNTC at 72 h [9]	GI50 [10]	IC50 at 6 h [11]	inhibition at 50 µM (Trypanosoma cruzi)	other results
24.3 µM	> 60%	> 60%		> 25 µM	< 10 µM	< 10 µM	< 10 µM	< 10 µM	2 to 100	50 µM	COC(=O)C1CCN(C(=O)c2ccc(CS(=O)(=O)c3ccc4nc(N)sc4c3)cc2)CC1	Non-Toxic			> 25 µM	> 25 µM	> 25 µM	> 25 µM	> 25 µM		growth inhibition (GI) (Trypanosoma cruzi): Non-Toxic; growth inhibition (GI) (Trypanosoma brucei [4]; trypanosoma brucei, 10 µM): Non-Toxic
3 µM	> 60%	55.5%	48%	> 25 µM	> 25 µM	10 to 25 µM	< 10 µM	< 10 µM	2 to 100		N#Cc1ccc(CS(=O)(=O)c2ccc3nc(N)sc3c2)cc1	Non-Toxic	9 to 13%	1.5	> 25 µM	> 25 µM	> 25 µM	> 25 µM	> 25 µM		growth inhibition (GI) (Trypanosoma cruzi): Non-Toxic
0.9 µM	> 60%	> 60%	65%	10 to 25 µM	> 25 µM	< 10 µM	< 10 µM	< 10 µM	2 to 100	10 µM	Nc1nc2ccc(SCc3ccc(Cl)c(Cl)c3)cc2s1	Non-Toxic	41 to 46%	1.1	> 25 µM	10 to 25 µM	> 25 µM	> 25 µM	> 25 µM	21.4%	
